Laboratory results as given in ChEMBL document CHEMBL1144948, “Design and synthesis of 1,5-diarylbenzimidazoles as inhibitors of the VEGF-receptor KDR” (Bioorg Med Chem Lett, 2003).
Converted amounts (≈) assume the structure as drawn.

Experiments:
HUVEC = assay: Inhibition of HUVEC cell proliferation; details: Homo sapiens
[1] = Half life period (t1/2) of compound was determined after intravenous administration in average of two dogs at a dose of 1 mg/kg; assay type: ADME, organism-based, Canis lupus familiaris; set-up: dose 1 mg/kg, route intravenous; details: dog, in vivo
How it was run: (§1)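 Dogs (n=2, averaged) received 1 mpk iv as a solution in DMSO.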

[2] = Volume distribution of compound was determined as average of four rats at each dose of 5 mg/kg intravenous and 20 mg/kg peroral administration; assay type: ADME, organism-based; details: rat, in vivo, read-out: Vdss
How it was run: (§2)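 Rats, four per route and values averaged; 5 mpk iv given as a solution in DMSO, 20 mpk po as a suspension in 0.5% methocel.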

[3] = CL (clearance) of compound was determined as average of four rats at each dose of 5 mg/kg intravenous and 20 mg/kg peroral administration; assay type: ADME, organism-based; details: rat, in vivo; how it was run: as §2
[4] = Solubility atpH 5.2; assay type: physicochemical; details: pH 5.2
How it was run: (§3)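 Saturated compound solution in pH-adjusted buffer is filtered. Concentration comes from the HPLC peak area compared against standard methanolic solutions.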

[5] = Oral bioavailability (F%) of compound was determined as average of four rats at each dose of 5 mg/kg intravenous and 20 mg/kg peroral administration; assay type: ADME, organism-based; details: rat, in vivo; how it was run: as §2
[6] = Solubility at pH 7.4; assay type: physicochemical; details: buffer; how it was run: as §3
[7] = Half life period as average of four rats at each dose of 5 mg/kg intravenous and 20 mg/kg peroral administration; assay type: ADME, organism-based; details: rat, in vivo; how it was run: as §2
[8] = Volume distribution (Vdss) of compound was determined after intravenous administration in average of two dogs at a dose of 1 mg/kg; assay type: ADME, organism-based, Canis lupus familiaris; set-up: dose 1 mg/kg, route intravenous; details: dog, in vivo, read-out: Vdss; how it was run: as §1
[9] = CL (clearance) of compound was determined after intravenous administration in average of two dogs at a dose of 1 mg/kg; assay type: ADME, organism-based, Canis lupus familiaris; set-up: dose 1 mg/kg, route intravenous; details: dog, in vivo; how it was run: as §1
Homo sapiens = species on record: Homo sapiens; assay: Compound tested for ability to bind to human plasma protein; assay type: cell-free
How it was run: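 Human plasma binding: buffer solutions of test compound equilibrated with human plasma, free and bound drug separated by ultrafiltration, free compound concentration measured by HPLC; reported as percent bound.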

[10] = Partition coefficient (logP); assay type: physicochemical; details: octanol/water
How it was run: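 Shake-flask partition: a methanolic sample aliquot added to equal volumes of 1-octanol and pH 7.4 buffer, equilibrated 8 h, then compound concentration measured in each phase.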

[11] = Solubility at pH 5.2; assay type: physicochemical; details: buffer; how it was run: as §3
[12] = Oral bioavailability (F%) of compound was determined as average of four rats at each dose of 5 mg/kg intravenous and 16 mg/kg peroral administration; assay type: ADME, organism-based; details: rat, in vivo
How it was run: (§4)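 Rats (n=4 per route, averaged) dosed 5 mpk iv as a DMSO solution and 16 mpk po as a suspension in 0.5% methocel.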

[13] = Volume distribution of compound was determined as average of four rats at each dose of 5 mg/kg intravenous and 16 mg/kg peroral administration; assay type: ADME, organism-based; details: rat, in vivo, read-out: Vdss; how it was run: as §4
[14] = CL (clearance) of compound was determined as average of four rats at each dose of 5 mg/kg intravenous and 16 mg/kg peroral administration; assay type: ADME, organism-based; details: rat, in vivo; how it was run: as §4
[15] = Half life period as average of four rats at each dose of 5 mg/kg intravenous and 16 mg/kg peroral administration; assay type: ADME, organism-based; details: rat, in vivo; how it was run: as §4

O=c1ccc(-c2ccc3c(c2)ncn3-c2ccccc2)cn1CCCN1CCCCC1
IC50 (HUVEC): 152 nM

O=c1cc(-c2ccc3c(c2)ncn3-c2ccccc2)ccn1CCCN1CCCCC1
half-life [1]: 10.4 h
Vd [2]: 3.9 L/kg
clearance [3]: 17.3 mL/min/kg
solubility [4]: 33900 µg/mL (≈ 82.2 mM)
bioavailability [5]: 73%
solubility [6]: 8400 µg/mL (≈ 20.4 mM)
half-life [7]: 2.9 h
Vd [8]: 7.9 L/kg
clearance [9]: 8.9 mL/min/kg
IC50 (HUVEC): 37 nM
Binding (Homo sapiens): 80.7%
logP [10]: 2.25

c1ccc(-n2cnc3cc(-c4ccc(NCCN5CCOCC5)nc4)ccc32)cc1
IC50 (HUVEC): 213 nM

c1ccc(-n2cnc3cc(-c4ccc(OCCN5CCCCC5)cc4)cnc32)cc1
solubility [11]: 6460 µg/mL (≈ 16.2 mM)
solubility [6]: 21 µg/mL (≈ 0.0527 mM)
IC50 (HUVEC): 48 nM
Binding (Homo sapiens): 97.4%
logP [10]: 3.55

O=c1nc(-c2ccc3c(c2)ncn3-c2ccccc2)ccn1CCCN1CCCCC1
IC50 (HUVEC): 164 nM

COc1ccc(-c2ccc3c(c2)ncn3-c2ccccc2)cc1
IC50 (HUVEC): > 1000 nM

c1ccc(-n2cnc3cc(-c4ccc(OCCN5CCCCC5)cc4)ccc32)cc1
half-life [1]: 5.2 h
bioavailability [12]: 76%
solubility [11]: 120 µg/mL (≈ 0.302 mM)
Vd [13]: 1.9 L/kg
solubility [6]: < 0.01 µg/mL
Vd [8]: 3.1 L/kg
clearance [14]: 14.4 mL/min/kg
clearance [9]: 4.6 mL/min/kg
half-life [15]: 6.1 h
IC50 (HUVEC): 87 nM
Binding (Homo sapiens): 99.4%
logP [10]: 4.29

O=c1ccc(-c2ccc3c(c2)ncn3-c2ccccc2)cn1CCN1CCCCC1
solubility [6]: > 1000 µg/mL
Binding (Homo sapiens): 85%

c1ccc(-n2cnc3cc(-c4ccc(OCCN5CCCCC5)nc4)ccc32)cc1
IC50 (HUVEC): 122 nM
